Assay outcomes deposited in PubChem BioAssay by SRMLSC.
HUVEC inhibit – inhibitors of HUVEC proliferation, primary screen, cell-based, 384-well; CellTiter-Glo luminescence, 72 h; hits give low values; viability, % at 10 µM (by protocol); 86,000 compounds, 1.1% hits; AID 648, 2007;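 active = viability at or below 30%; inactive = viability above 30%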;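 note: 100% = median luminescence of DMSO-only cell control wells on each plate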
Fibroblast inh – antiproliferative effect on LL 47 fibroblasts – human, LL 47 cells, CellTiter-Glo luminescence, primary screen; LL 47 human lung fibroblast viability, ATP luminescence; hits give low values; viability, % at 10 µM; 85,000 compounds, 1.1% hits;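 active = viability at or below 50% in the single dose screen; inactive = viability above 50%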;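 note: compound exposure lasted 72 h before the ATP readout; 100% = median luminescence of untreated cell-only wells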
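Signal: luminescent ATP detection, CellTiter-Glo; assay system: LL 47 human lung fibroblasts; input: 1,150 cells/well; incubation: overnight cell rest, 72 h compound treatment at 37 °C; measure: % viability versus median cells-only luminescence; medium: IMEM growth medium with 15% fetal bovine serum; dosing: compound addition at 0.1% DMSO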
H69AR inhibit – proliferation blockers of H69AR lung cancer cells, primary screen, cell-based, human, 86K library; H69AR lung tumor viability, ATP luminescence, 72 h; hits give low values; viability, % at 10 µM; 85,000 compounds, 6% hits; AID 598, 2007;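 active = viability at or below 40%; inactive = viability above 40%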;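 note: multidrug resistant small cell line overexpressing MRP-1 efflux transporter; 100% = mean luminescence of untreated control wells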
PTEN del growth – growth suppression of PTEN-null HCT116, primary screen, cell-based, CellTiter-Glo. HCT116 PTEN-null viability, 60 h; hits give low values. viability, % at 10 µM. 140,000 compounds, 1.2% hits. AID 827, 2007;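 active = viability at or below a set limit, 4 SD under the median of all tested compounds, cut at about 3.7% in these data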;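 note: PTEN knockout HCT116 line with beta catenin targeted HCT116 as companion control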
bCat KO growth – primary screen for growth suppressors in beta-catenin knockout HCT116 cells (colon tumor, human); HCT116 beta-catenin knockout viability, CellTiter-Glo, 60 h; hits give low values; viability, % at 10 µM; 140,000 compounds, 1.5% hits; AID 818, 2007;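 active = viability at or under a set limit, the compound median less 4 SD, cut at about 6% in these data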;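 note: 0% = Hyamine 1622 control at 20 µM and 100% = untreated cell control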
Active calls of the source: *; · = not tested or not shown. Shown is part of a subset that was picked to be rich in hits.

SMILES | HUVEC inhibit | Fibroblast inh | H69AR inhibit | PTEN del growth | bCat KO growth
CCn1cc([N+](=O)[O-])c(C(=O)N2N=C(c3cccc4ccccc34)CC2c2ccccc2O)n1 (stereo not drawn) | 78 | 88 | 79 | 7 | 3.4*
O=C(CSc1ccc2c(c1)OCCO2)Nc1ccc(Cl)cn1 | 19* | 92 | 99 | 93 | 92
COc1ccc(C(C)C)cc1S(=O)(=O)n1cnc(C)c1 | 64 | 91 | 27* | 45 | 52
CCn1cc([N+](=O)[O-])c(C(=O)N2N=C(c3ccc4ccccc4c3)CC2c2ccccc2O)n1 (stereo not drawn) | 15* | 80 | 86 | 5 | 3.2*
CC1=NNC(=O)/C1=C\c1cn(-c2ccccc2)nc1-c1ccc(Cl)cc1 | · | · | · | 1.4* | 1.4*
C=CCNCCOc1ccc(C(C)(C)c2ccccc2)cc1 | · | · | · | 77 | 74
Clc1ccc(C2C3=C(Nc4ncnn42)c2ccccc2CC3)cc1 (stereo not drawn) | 51 | 85 | 13* | 38 | 39
CCc1cc2cc3c(cc2nc1SCC(=O)N1CCN(C(=O)c2ccco2)CC1)OCO3 | 86 | 93 | 41 | 96 | 98
CCOC(=O)c1nnn(-c2nonc2N)c1COc1cc(C)c(Cl)c(C)c1 | 99 | 102 | 24* | · | ·
CC1CCC(NC(=O)c2ccc(NC(=O)c3ccc(=O)[nH]c3)cc2)CC1 (stereo not drawn) | · | · | · | 84 | 70
COc1ccc(C=Nc2cccc3c(=O)[nH][nH]c(=O)c23)c2ccccc12 | 70 | 99 | 32* | 90 | 94
COc1ccc2[nH]c3c(Cl)ncnc3c2c1 | · | · | · | 9 | 5.7*
COCCN(C(=O)CCC(=O)Nc1cccnc1)C(C(=O)NC1CCCCC1)c1ccccc1 (stereo not drawn) | 105 | 100 | 88 | 89 | 84
CCCC1=C(C(=O)OCC)C(/C=C/c2ccccc2)n2ncnc2N1 (stereo not drawn) | 62 | 43* | 19* | 32 | 30
COc1ccc(C(=O)NCc2nnc(SCC(=O)Nc3nc4ccccc4s3)o2)cc1OC | · | · | · | 93 | 93
COc1ccc(-n2c(=O)cc(N3CCN(Cc4ccccc4)CC3)[nH]c2=O)cc1 | 88 | 90 | 93 | 100 | 88
CN(C)CCCOc1ccc(C(C)(C)c2ccccc2)cc1 | 34 | 79 | 28* | 31 | 34
O=C(CCl)Nc1ccccc1Sc1ccc(Cl)cc1 | · | · | · | 2.5* | 2.1*
CCCCOc1ncnc2c1[nH]c1ccc(OC)cc12 | 97 | 98 | 53 | 77 | 82
COc1cc(C)c(Cl)cc1S(=O)(=O)n1cnc(C)c1 | 88 | 92 | 86 | 102 | 101
COC(=O)c1ccc(Sc2nnnn2-c2ccccc2)c([N+](=O)[O-])c1 | · | · | · | 6 | 6.0*
CCOC(=O)C1=C(C)Nc2ncnn2C1/C=C/c1ccccc1 (stereo not drawn) | 81 | 75 | 23* | 73 | 81
COc1ccccc1N1CCN(Cc2ccc(O)c3ncccc23)CC1 | · | · | · | 1.7* | 3.3*
CCOC(=O)C1=C(c2ccccc2)Nc2ncnn2C1c1cccc(OC)c1OC (stereo not drawn) | 88 | 91 | 39* | 85 | 91
O=C(/C=C/c1ccc(Br)cc1)c1ccco1 | · | · | · | 0.8* | 1.0*
SMILES | HUVEC inhibit | Fibroblast inh | H69AR inhibit | PTEN del growth | bCat KO growth
O=S(=O)(c1cc(Cl)ccc1Cl)N1CC2CCCN2c2ccc(C(F)(F)F)cc21 (stereo not drawn) | · | · | · | 54 | 49
CCCCC(=O)NC(NC(=S)N1CCCCCC1)C(Cl)(Cl)Cl (stereo not drawn) | · | · | · | 79 | 84
COc1cccc2c(=O)c(SC(F)(F)C(F)C(F)(F)F)c(C)[nH]c12 (stereo not drawn) | 57 | 87 | 17* | 32 | 28
COC(=O)c1ccc(-n2nnnc2SCc2ccccc2OC)cc1 | 89 | 98 | 37* | 43 | 29
CCc1cc2ccc(C)cc2nc1SCC(=O)N1CCN(C(=O)c2ccco2)CC1 | 86 | 95 | 36* | 78 | 72
CC(Sc1ncnc2ccccc12)C(=O)Nc1ccc2c(c1)OCCO2 (stereo not drawn) | · | · | · | 67 | 83
CCn1cc(Cl)c(C(=O)N2N=C(c3ccc4ccccc4c3)CC2c2ccccc2O)n1 (stereo not drawn) | · | · | · | 29 | 42
Cc1ccc(N2C(=O)C3C(c4ccccc4)N4CCCN4C3(C)C2=O)cc1 (stereo not drawn) | · | · | · | 93 | 97
c1ccc2[nH]c(-c3ccnc4ccccc34)nc2c1 | 94 | 104 | 48 | 99 | 91
O=C1C(c2ccnc3ccccc23)=C(O)c2ccccc21 | 62 | 73 | 34* | 7 | 10
CC1CCCCN1C(=O)C12CCC(C)(/C(=N/O)C1)C2(C)C (stereo not drawn) | 98 | 109 | 97 | 97 | 88
CC(=O)NC(C)C(=O)OCc1ccc(Cl)cc1Cl (stereo not drawn) | 105 | 106 | 106 | 96 | 84
Cc1ccc(NC(=O)NC2=N/C(=C(/C#N)C(=O)N3CCCC3)c3ccccc32)cc1 | 105.0 | 109.5 | 36.8* | · | ·
CN(C)c1cccc(C(=O)OCC(=O)Nc2nccs2)c1 | · | · | · | 97 | 92
COc1cc(C(=O)Nc2c(C)cc(C)cc2C)c([N+](=O)[O-])cc1OC | · | · | · | 91 | 98
N=c1n(Cc2ccccc2)c2ccccc2n1CC(O)COc1ccccc1 (stereo not drawn) | 98 | 57 | 15* | 1.2* | 0.9*
O=C(CNC1CCCCCC1)c1cccs1 | · | · | · | 90 | 92
O=C(Nc1nnc(-c2ccccc2)s1)c1cc(S(=O)(=O)N2CCOCC2)c(Cl)cc1Cl | 47 | 93 | 10.0* | 65 | 35
O=C(O)CC(CNS(=O)(=O)c1ccccc1)c1ccccc1 (stereo not drawn) | 93 | 89 | 106 | 96 | 89
CC(C)(C)c1ccc(S(=O)(=O)Nc2cccc(C3OCCCO3)c2)cc1 | · | · | · | 87 | 86
c1ccc(C2C3=C(Nc4ncnn42)c2ccccc2CCC3)cc1 (stereo not drawn) | 95 | 89 | 78 | 91 | 94
COc1ccc(OC)c(S(=O)(=O)NC2CCN(Cc3ccccc3)CC2)c1 | 90 | 103 | 76 | 66 | 59
CC1(C)NC(=O)N(CCOCCOc2ccc3ccccc3c2Br)C1=O | 78 | 90 | 33* | 77 | 78
Cc1cnc(NC(=O)c2ccc(-c3nc4ccccc4s3)o2)s1 | 91 | 103 | 28* | 90 | 99
